# Test results from ChEMBL document CHEMBL3877264, “Quinolidene-rhodanine conjugates: Facile synthesis and biological evaluation” (Eur J Med Chem, 2017).
# How the values were obtained:
# Staphylococcus aureus = assay: Growth inhibition of Staphylococcus aureus NCIM 2010 at 30 ug/ml measured after 12 hrs relative to control; assay type: functional; conditions: NCIM 2010, 12 h, read-out: GI
# Method in brief: (§1)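 Bacteria grown in LB at 37 °C and 180 rpm to OD 1. Compounds added to wells, then 0.1% inoculum of 1 OD culture (620 nm). Growth read as OD at 620 nm after 8 h for gram-negative and after 12 h for gram-positive strains.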
# Escherichia coli = assay: Growth inhibition of Escherichia coli NCIM 2688 at 10 ug/ml measured after 8 hrs relative to control; assay type: functional; conditions: NCIM 2688, 8 h, read-out: GI; method in brief: as §1
# Pseudomonas fluorescens = assay: Antibacterial activity against Pseudomonas fluorescens NCIM 2036 measured after 8 hrs; assay type: functional; conditions: NCIM 2036, 8 h; method in brief: as §1
# [1] = system: Mycobacterium tuberculosis; assay: Growth inhibition of Mycobacterium tuberculosis H37Ra ATCC 25177 at active stage at 50 ug/ml measured after 8 days by XTT dye based two fold dilution method relative to control; assay type: functional; conditions: H37Ra ATCC 25177, 192 h, read-out: GI
# Method in brief: (§2)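 MTB H37Ra was grown in Dubos medium, then exposed in Mycobacterium pheli minimal medium (pH 6.6) to compounds dissolved in DMSO. The assay ended on day 8 (active) or day 12 (dormant). Viable cells were measured by XTT reduction menadione assay at 470 nm, blank-corrected, relative to vehicle control. Triplicates were expressed as mean ± SD. MIC came from dose-response curves.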
# [2] = system: Mycobacterium tuberculosis; assay: Growth inhibition of Mycobacterium tuberculosis H37Ra ATCC 25177 at active stage at 12.5 ug/ml measured after 8 days by XTT dye based two fold dilution method relative to control; assay type: functional; conditions: H37Ra ATCC 25177, 192 h, read-out: GI
# [3] = system: Mycobacterium tuberculosis; assay: Growth inhibition of Mycobacterium tuberculosis H37Ra ATCC 25177 at active stage at 3.13 ug/ml measured after 8 days by XTT dye based two fold dilution method relative to control; assay type: functional; conditions: H37Ra ATCC 25177, 192 h, read-out: GI; method in brief: as §2
# [4] = system: Mycobacterium tuberculosis; assay: Growth inhibition of Mycobacterium tuberculosis H37Ra ATCC 25177 at active stage at 0.78 ug/ml measured after 8 days by XTT dye based two fold dilution method relative to control; assay type: functional; conditions: H37Ra ATCC 25177, 192 h, read-out: GI; method in brief: as §2
# [5] = system: Mycobacterium tuberculosis; assay: Growth inhibition of Mycobacterium tuberculosis H37Ra ATCC 25177 at dormant stage at 25 ug/ml measured after 12 days by XTT dye based two fold dilution method relative to control; assay type: functional; conditions: H37Ra ATCC 25177, 288 h, read-out: GI; method in brief: as §2
# [6] = system: Mycobacterium tuberculosis; assay: Growth inhibition of Mycobacterium tuberculosis H37Ra ATCC 25177 at dormant stage at 3.13 ug/ml measured after 12 days by XTT dye based two fold dilution method relative to control; assay type: functional; conditions: H37Ra ATCC 25177, 288 h, read-out: GI; method in brief: as §2
# [7] = system: Mycobacterium tuberculosis; assay: Growth inhibition of Mycobacterium bovis BCG ATCC 35743 at dormant stage at 12.5 ug/ml measured after 12 days by nitrate reductase dye based two fold dilution method relative to control; assay type: functional; conditions: BCG str. ATCC 35743, 288 h, read-out: GI
# [8] = system: Mycobacterium tuberculosis; assay: Growth inhibition of Mycobacterium bovis BCG ATCC 35743 at dormant stage at 1.56 ug/ml measured after 12 days by nitrate reductase dye based two fold dilution method relative to control; assay type: functional; conditions: BCG str. ATCC 35743, 288 h, read-out: GI
# Method in brief: (§3)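 M. bovis BCG was grown in Dubos medium and assayed in Mycobacterium pheli minimal medium (pH 6.6), with compounds from DMSO stocks. Incubation lasted 8 days for active and 12 days for dormant cultures. Viability was read by nitrate reductase at 540 nm against cell-free blanks, with vehicle set as 100% growth. Primary screen was at 30, 10 and 3 µg/ml, in triplicate, mean ± SD. MIC was taken from dose-response curves.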
# [9] = system: Mycobacterium tuberculosis; assay: Growth inhibition of Mycobacterium bovis BCG ATCC 35743 at active stage at 12.5 ug/ml measured after 8 days by nitrate reductase dye based two fold dilution method relative to control; assay type: functional; conditions: BCG str. ATCC 35743, 192 h, read-out: GI
# [10] = system: Mycobacterium tuberculosis; assay: Growth inhibition of Mycobacterium bovis BCG ATCC 35743 at active stage at 1.56 ug/ml measured after 8 days by nitrate reductase dye based two fold dilution method relative to control; assay type: functional; conditions: BCG str. ATCC 35743, 192 h, read-out: GI; method in brief: as §3
# [11] = system: Mycobacterium tuberculosis; assay: Growth inhibition of Mycobacterium bovis BCG ATCC 35743 at dormant stage at 3 ug/ml measured after 12 days by nitrate reductase dye based two fold dilution method relative to control; assay type: functional; conditions: BCG str. ATCC 35743, 288 h, read-out: GI; method in brief: as §3
# [12] = system: Mycobacterium tuberculosis; assay: Growth inhibition of Mycobacterium bovis BCG ATCC 35743 at active stage measured after 8 days by nitrate reductase dye based two fold dilution method; assay type: functional; conditions: BCG str. ATCC 35743, 192 h; method in brief: as §3
# [13] = Antifungal activity against Cryptococcus neoformans NCIM 576 by standard agar method; assay type: functional
# Method in brief: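 MICs determined by standard agar method; DMSO as solvent control.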
# [14] = Cytotoxicity against primary HUVEC assessed as growth inhibition at 100 ug/ml measured after 48 hrs by MTT assay relative to control; assay type: toxicity, cell-based; conditions: human, read-out: GI
# [15] = Cytotoxicity against human A549 cells measured after 48 hrs by MTT assay; assay type: toxicity, cell-based
# [16] = Cytotoxicity against human HeLa cells measured after 48 hrs by MTT assay; assay type: toxicity, cell-based
# [17] = Selectivity index, ratio of GI50 for HUVEC to MIC for Mycobacterium bovis BCG ATCC 35743 at dormant stage; conditions: pooled result: one value given for 6 cell lines, strains, targets or settings
# Method in brief: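 SI is the cell-line GI50 divided by the dormant-stage mycobacterial MIC. […] THP-1 macrophages were PMA-differentiated for 24 h.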
Compound,inhibition of growth at 30 µg/mL (Staphylococcus aureus) [%],inhibition of growth at 10 µg/mL (Escherichia coli) [%],MIC (Pseudomonas fluorescens) [µg/mL],inhibition of growth at 50 µg/mL [1] [%],inhibition of growth at 12.5 µg/mL [2] [%],inhibition of growth at 3.13 µg/mL [3] [%],inhibition of growth at 0.78 µg/mL [4] [%],inhibition of growth at 25 µg/mL [5] [%],inhibition of growth at 3.13 µg/mL [6] [%],inhibition of growth at 12.5 µg/mL [7] [%],inhibition of growth at 1.56 µg/mL [8] [%],inhibition of growth at 12.5 µg/mL [9] [%],inhibition of growth at 1.56 µg/mL [10] [%],inhibition of growth at 3 µg/mL [11] [%],IC50 [12] [µg/mL],IC90 [12] [µg/mL],MIC [13] [µg/mL],"inhibition at 48 h, 100 ug/ml [14] [%]",GI50 at 48 h [15] [µg/mL],GI50 at 48 h [16] [µg/mL],other results
COc1ccc2cc(/C=C3\SC(=S)NC3=O)c(Cl)nc2c1,-23.5,39.4,> 30,102,83.1,8.88,16.8,103,36.4,98.8,-29.2,98.9,-36.6,-7.94,1.7,2.9,50,25.4,> 100,> 100,Selectivity Index [17]: 60.2
Cc1cccc2cc(/C=C3\SC(=S)N(CC(=O)O)C3=O)c(Cl)nc12,15.5,3.38,> 30,107,22,-10.2,-16,96.8,11.5,–,–,–,–,22.7,> 30,> 30,150,34,> 100,> 100,–
O=C1NC(=S)S/C1=C\c1cc2cc(Cl)ccc2nc1Cl,101,109,2.8,97.5,99.3,81.1,24.1,96.8,42.4,100,60.5,99.5,86.2,99.8,1,1.7,100,25.9,> 100,> 100,Selectivity Index [17]: 43.7
O=C1NC(=S)S/C1=C\c1cc2cc(F)ccc2nc1Cl,101,27.5,> 30,119,99.9,52.6,9.07,95.7,28.4,100,-2.98,98.3,-13.2,0.38,2.4,4.2,25,34.2,> 100,> 100,Selectivity Index [17]: 18.9
